37 compounds from ChEMBL document CHEMBL1275372, “Conformationally restricted homotryptamines. Part 7: 3-cis-(3-aminocyclopentyl)indoles as potent selective serotonin reuptake inhibitors” (J Med Chem, 2010) can be followed below.

The target of series [1] is Sodium-dependent serotonin transporter (Homo sapiens, UniProt P31645). Nature of the series: Binding affinity to human SERT.
For series [2], the target named is Sodium-dependent noradrenaline transporter (Homo sapiens, UniProt P23975). The series is described as follows: Binding affinity to human NET.
Series [3] addresses Sodium-dependent dopamine transporter (Homo sapiens, UniProt Q01959). The series is described as follows: Binding affinity to human DAT.
The target of series [4] is T1, 5-hydroxytryptamine receptor 1A (Homo sapiens, UniProt P08908).
T1 sequence (P08908 whole entry): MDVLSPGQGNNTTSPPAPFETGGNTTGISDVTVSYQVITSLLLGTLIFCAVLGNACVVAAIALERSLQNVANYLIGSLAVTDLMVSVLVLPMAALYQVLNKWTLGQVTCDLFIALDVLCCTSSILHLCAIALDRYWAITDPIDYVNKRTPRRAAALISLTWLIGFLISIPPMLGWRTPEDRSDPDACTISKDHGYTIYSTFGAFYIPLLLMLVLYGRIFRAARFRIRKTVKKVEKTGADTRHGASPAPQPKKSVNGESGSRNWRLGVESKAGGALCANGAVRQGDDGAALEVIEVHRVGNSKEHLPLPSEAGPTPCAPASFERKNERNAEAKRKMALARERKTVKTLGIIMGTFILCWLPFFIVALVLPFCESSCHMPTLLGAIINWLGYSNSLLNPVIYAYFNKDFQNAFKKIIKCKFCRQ
The series is described as follows: Binding affinity to 5HT1A receptor.

In series [5] the target is 5-hydroxytryptamine receptor 1B (Homo sapiens, UniProt P28222). The series is described as follows: Binding affinity to 5HT1B receptor.
The target in series [6] is 5-hydroxytryptamine receptor 2A (Homo sapiens, UniProt P28223). The series is described as follows: Binding affinity to 5HT2A receptor.
Series [7] concerns the target 5-hydroxytryptamine receptor 2B (Homo sapiens, UniProt P41595). Nature of the series: Binding affinity to 5HT2B receptor.
In series [8] the target is T2, 5-hydroxytryptamine receptor 2C (Homo sapiens, UniProt P28335).
T2 sequence (P28335 whole entry): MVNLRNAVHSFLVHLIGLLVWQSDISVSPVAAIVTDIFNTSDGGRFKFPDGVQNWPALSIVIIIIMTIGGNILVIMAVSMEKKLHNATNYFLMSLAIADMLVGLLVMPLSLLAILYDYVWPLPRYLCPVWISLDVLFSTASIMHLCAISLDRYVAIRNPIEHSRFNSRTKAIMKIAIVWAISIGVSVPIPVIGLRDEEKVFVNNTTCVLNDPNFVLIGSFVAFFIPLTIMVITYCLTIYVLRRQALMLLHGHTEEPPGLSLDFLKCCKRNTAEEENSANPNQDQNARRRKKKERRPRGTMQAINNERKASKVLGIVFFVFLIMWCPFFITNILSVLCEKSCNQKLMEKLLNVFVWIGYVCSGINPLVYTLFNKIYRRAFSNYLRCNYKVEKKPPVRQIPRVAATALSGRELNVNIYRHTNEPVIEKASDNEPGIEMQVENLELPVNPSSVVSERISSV
Nature of the series: Binding affinity to 5HT2C receptor.

In series [9] the target is 5-hydroxytryptamine receptor 4 (Homo sapiens, UniProt Q13639). The series is described as follows: Binding affinity to 5HT4 receptor.
The target of series [10] is 5-hydroxytryptamine receptor 5A (Homo sapiens, UniProt P47898). The series is described as follows: Binding affinity to 5HT5A receptor.
The target of series [11] is 5-hydroxytryptamine receptor 6 (Homo sapiens, UniProt P50406). The series is described as follows: Binding affinity to 5HT6 receptor.
The target of series [12] is 5-hydroxytryptamine receptor 7 (Homo sapiens, UniProt P34969). The series is described as follows: Binding affinity to 5HT7 receptor.
In series [13] the target is D(1A) dopamine receptor (Homo sapiens, UniProt P21728). Nature of the series: Binding affinity to dopamine D1.
In series [14] the target is D(2) dopamine receptor (Homo sapiens, UniProt P14416). The series is described as follows: Binding affinity to dopamine D2.
Series [15] concerns Rattus norvegicus. Nature of the series: Increase in extracellular serotonin levels in po dosed rat frontal cortex. It counts as functional, organism-based. Summed up: (§1)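 In vivo microdialysis in rat frontal cortex measuring extracellular serotonin. Oral doses were 1 and 3 mg/kg, with a reference SSRI at 5 mg/kg po; an iv arm used 1.0 mg/kg. Change is expressed as percent increase over vehicle-treated controls, with significance tested against vehicle.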

The test system of series [16] is Rattus norvegicus. The series is described as follows: Increase in extracellular serotonin levels in rat frontal cortex at 3 mg/kg, po by microdialysis method relative to untreated control. It counts as functional. The method, boiled down: as §1
For series [17], the system named is Rattus norvegicus. The series is described as follows: Increase in extracellular serotonin levels in rat frontal cortex at 5 mg/kg, po by microdialysis method relative to untreated control. Set-up: dose 5 mg/kg. Format: functional, organism-based. Summed up: as §1
Series [18] concerns Brain. Nature of the series: Drug concentration in rat brain at 3 mg/kg, po after 2 hrs by microdialysis method. It counts as ADME, organism-based. The arrangement: dose 3 mg/kg, route oral. As to conditions: in vivo. The method, boiled down: (§2)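 Rats dosed orally at 3 mg/kg as part of the frontal-cortex microdialysis experiments. Drug levels in brain and plasma sampled at 2 h after dosing. Oral bioavailability, Tmax and half-life are reported from the same oral 3 mg/kg dosing in rat.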

The nature of series [19]: Drug concentration in rat plasma at 3 mg/kg, po after 2 hrs by microdialysis method. Format: ADME, organism-based. The arrangement: dose 3 mg/kg, route oral. Summed up:
as §2

Series [20] in a line: Oral bioavailability in rat plasma at 3 mg/kg by microdialysis method. Format: ADME, organism-based. Summed up:
as §2

Series [21] can be described thus: Tmax in rat at 3 mg/kg, po by microdialysis method. It counts as ADME, organism-based. Set-up: dose 3 mg/kg, route oral. As to conditions: in vivo. The method, boiled down:
as §2

Series [22] can be described thus: Half life in rat at 3 mg/kg, po by microdialysis method. The arrangement: dose 3 mg/kg, route oral. As to conditions: in vivo. It counts as ADME, organism-based. Summed up: as §2

The source made the active and inactive calls. No cut-off for these calls is given here.

Sodium-dependent serotonin transporter, sequence (P31645 whole entry): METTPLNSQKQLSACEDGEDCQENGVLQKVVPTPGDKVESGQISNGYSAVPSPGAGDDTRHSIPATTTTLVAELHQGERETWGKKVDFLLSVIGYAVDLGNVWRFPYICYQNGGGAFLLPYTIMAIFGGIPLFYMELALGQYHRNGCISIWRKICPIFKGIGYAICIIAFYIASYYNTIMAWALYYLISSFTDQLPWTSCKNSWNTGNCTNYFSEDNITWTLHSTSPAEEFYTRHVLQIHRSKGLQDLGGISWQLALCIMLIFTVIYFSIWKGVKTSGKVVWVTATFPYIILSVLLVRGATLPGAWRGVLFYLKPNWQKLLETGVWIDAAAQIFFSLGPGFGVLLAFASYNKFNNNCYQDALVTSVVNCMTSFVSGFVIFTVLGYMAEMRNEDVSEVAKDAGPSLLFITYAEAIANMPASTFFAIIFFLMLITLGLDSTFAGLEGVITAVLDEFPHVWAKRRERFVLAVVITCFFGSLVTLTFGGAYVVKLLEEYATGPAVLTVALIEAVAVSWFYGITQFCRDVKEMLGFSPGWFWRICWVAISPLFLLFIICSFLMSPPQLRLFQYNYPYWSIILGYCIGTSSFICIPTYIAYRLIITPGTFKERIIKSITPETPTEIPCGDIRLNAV
D(2) dopamine receptor, sequence (P14416 whole entry): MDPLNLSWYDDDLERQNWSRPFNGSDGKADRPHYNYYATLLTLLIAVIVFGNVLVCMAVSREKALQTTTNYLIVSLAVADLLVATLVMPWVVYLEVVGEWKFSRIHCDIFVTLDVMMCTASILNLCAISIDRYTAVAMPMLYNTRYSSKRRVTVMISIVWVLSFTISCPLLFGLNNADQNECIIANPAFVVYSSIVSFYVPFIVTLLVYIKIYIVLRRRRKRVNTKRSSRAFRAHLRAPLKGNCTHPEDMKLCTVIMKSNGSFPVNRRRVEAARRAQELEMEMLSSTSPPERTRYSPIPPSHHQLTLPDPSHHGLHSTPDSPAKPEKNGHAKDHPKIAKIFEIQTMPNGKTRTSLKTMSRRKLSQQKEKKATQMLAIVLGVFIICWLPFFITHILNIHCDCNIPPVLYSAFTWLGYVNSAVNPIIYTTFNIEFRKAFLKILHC
Sodium-dependent noradrenaline transporter, sequence (P23975 whole entry): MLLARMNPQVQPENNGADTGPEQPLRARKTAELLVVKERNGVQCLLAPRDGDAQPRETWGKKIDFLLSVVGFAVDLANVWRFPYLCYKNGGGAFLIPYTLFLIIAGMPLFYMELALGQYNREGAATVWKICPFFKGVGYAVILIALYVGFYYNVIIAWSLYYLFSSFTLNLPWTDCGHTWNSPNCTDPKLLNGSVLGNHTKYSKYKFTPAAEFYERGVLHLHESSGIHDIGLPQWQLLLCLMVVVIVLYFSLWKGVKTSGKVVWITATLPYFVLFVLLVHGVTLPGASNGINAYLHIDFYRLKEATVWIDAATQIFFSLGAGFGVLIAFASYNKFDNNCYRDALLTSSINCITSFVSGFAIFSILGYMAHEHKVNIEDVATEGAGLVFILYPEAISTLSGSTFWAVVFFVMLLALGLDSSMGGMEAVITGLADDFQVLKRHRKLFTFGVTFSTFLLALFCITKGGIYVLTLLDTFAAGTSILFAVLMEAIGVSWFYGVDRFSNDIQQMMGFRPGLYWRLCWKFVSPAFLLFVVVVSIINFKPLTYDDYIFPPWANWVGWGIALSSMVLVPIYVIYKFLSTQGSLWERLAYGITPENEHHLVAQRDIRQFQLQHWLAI
5-hydroxytryptamine receptor 1B, sequence (P28222 whole entry): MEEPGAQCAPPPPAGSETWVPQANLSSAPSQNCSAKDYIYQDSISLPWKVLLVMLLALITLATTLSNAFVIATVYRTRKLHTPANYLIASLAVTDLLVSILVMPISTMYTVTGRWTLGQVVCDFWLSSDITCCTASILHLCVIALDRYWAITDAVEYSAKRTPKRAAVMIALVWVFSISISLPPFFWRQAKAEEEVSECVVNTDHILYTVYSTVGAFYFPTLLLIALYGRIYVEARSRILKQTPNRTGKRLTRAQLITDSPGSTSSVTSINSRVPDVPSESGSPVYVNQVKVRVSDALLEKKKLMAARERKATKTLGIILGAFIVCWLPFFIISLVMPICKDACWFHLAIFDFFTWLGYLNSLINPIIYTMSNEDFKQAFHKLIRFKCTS
5-hydroxytryptamine receptor 5A, sequence (P47898 whole entry): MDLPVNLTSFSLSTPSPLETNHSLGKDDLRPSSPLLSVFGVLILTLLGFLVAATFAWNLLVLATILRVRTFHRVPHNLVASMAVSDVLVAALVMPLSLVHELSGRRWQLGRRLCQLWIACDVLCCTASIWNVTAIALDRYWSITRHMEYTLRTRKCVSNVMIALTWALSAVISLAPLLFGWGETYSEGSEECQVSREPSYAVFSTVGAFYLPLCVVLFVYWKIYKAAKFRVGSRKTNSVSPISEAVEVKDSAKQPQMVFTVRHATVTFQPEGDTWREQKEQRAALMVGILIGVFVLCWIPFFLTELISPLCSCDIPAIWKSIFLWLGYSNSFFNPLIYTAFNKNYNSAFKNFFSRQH
5-hydroxytryptamine receptor 2A, sequence (P28223 whole entry): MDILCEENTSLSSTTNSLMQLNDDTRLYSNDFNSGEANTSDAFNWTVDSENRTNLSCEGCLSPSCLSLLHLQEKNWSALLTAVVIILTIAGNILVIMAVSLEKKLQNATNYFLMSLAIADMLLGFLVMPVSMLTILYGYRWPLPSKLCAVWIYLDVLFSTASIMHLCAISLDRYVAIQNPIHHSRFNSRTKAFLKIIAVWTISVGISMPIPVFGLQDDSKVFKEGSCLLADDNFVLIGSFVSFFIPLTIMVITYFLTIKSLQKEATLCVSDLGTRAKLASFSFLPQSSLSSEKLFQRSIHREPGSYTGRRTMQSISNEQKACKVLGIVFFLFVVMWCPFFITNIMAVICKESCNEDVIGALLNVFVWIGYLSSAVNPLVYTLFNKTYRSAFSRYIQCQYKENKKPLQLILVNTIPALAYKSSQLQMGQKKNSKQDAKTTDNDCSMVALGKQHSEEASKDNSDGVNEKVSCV
5-hydroxytryptamine receptor 4, sequence (Q13639 whole entry): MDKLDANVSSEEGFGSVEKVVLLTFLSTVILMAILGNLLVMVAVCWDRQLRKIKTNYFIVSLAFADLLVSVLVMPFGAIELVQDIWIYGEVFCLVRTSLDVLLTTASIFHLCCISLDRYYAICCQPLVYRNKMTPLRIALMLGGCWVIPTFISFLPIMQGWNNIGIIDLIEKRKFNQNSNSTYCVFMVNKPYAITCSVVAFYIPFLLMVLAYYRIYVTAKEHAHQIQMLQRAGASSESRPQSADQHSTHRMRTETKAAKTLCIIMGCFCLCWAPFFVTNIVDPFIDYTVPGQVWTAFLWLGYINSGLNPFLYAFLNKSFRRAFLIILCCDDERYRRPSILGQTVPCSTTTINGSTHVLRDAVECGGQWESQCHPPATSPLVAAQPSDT
5-hydroxytryptamine receptor 7, sequence (P34969 whole entry): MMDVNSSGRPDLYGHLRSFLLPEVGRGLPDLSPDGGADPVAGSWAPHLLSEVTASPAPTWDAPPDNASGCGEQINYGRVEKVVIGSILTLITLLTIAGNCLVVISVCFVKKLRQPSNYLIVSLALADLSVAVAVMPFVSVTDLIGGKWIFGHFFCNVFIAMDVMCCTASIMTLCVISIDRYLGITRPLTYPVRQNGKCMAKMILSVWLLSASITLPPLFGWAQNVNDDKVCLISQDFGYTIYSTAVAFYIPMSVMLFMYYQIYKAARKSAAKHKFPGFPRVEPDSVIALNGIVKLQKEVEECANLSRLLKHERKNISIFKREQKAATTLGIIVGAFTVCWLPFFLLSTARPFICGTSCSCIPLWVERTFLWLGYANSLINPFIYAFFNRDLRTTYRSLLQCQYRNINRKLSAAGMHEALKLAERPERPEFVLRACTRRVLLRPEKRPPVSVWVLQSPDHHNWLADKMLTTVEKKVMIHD
D(1A) dopamine receptor, sequence (P21728 whole entry): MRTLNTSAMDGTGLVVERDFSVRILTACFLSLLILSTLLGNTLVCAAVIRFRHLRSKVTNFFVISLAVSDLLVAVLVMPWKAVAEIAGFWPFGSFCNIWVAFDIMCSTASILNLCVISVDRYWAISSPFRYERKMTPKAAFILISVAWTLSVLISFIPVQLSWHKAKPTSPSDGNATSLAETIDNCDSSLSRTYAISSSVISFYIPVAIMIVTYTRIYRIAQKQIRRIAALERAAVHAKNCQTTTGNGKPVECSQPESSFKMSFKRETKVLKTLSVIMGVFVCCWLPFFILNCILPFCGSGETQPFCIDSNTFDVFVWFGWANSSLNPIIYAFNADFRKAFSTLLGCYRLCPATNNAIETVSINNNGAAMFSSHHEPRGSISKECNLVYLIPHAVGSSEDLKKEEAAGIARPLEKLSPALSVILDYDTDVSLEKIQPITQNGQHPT
5-hydroxytryptamine receptor 2B, sequence (P41595 whole entry): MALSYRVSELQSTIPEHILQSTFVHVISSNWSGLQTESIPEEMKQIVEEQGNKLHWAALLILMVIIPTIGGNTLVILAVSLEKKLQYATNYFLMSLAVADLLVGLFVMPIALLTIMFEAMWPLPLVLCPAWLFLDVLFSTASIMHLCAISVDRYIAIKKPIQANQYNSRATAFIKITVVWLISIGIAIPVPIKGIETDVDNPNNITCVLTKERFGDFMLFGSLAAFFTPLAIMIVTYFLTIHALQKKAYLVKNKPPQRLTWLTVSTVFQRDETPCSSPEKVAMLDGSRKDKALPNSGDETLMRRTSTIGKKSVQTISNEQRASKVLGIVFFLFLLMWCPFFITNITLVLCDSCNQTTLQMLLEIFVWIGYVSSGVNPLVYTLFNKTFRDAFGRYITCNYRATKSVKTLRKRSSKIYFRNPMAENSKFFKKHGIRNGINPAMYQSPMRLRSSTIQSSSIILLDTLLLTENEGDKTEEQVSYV

Consider `CN(C)[C@@H]1CC[C@@H](c2c[nH]c3ccc(C#N)cc23)C1`, for which, in series [1], the IC50 worked out at 1.3 nM.
The compound `N#Cc1ccc2[nH]cc(C3CCC(N4CCCCC4)C3)c2c1` (stereo not drawn) registered a half-inhibitory concentration (IC50) in series [1] of 65 nM. This IC50 lies about 50-fold higher than the previous one.
In turn, `CN(C)C1CCC(c2c[nH]c3ccc(C#N)cc23)C1` (stereo not drawn) had a concentration for half-maximal inhibition (IC50) in series [1] of 0.48 nM. Compared with the last compound, the IC50 is about 140-fold lower.
Compound `CCCNC1CCC(c2c[nH]c3ccc(C#N)cc23)C1` (stereo not drawn) yielded a half-inhibitory concentration (IC50) in series [1] of 30 nM.
Same read-out and setting: in the case of `Fc1ccc2[nH]cc(C3CCC(N4CCCC4)C3)c2c1` (stereo not drawn) it was 2.9 nM.
On the same count and under the same terms, for `CN(Cc1ccccc1)C1CCC(c2c[nH]c3ccc(C#N)cc23)C1` (stereo not drawn) the value was 5.3 nM.
The same measure, in the same setting: for `CNC1CCC(c2c[nH]c3ccc(C#N)cc23)C1` (stereo not drawn) the value was 8.5 nM; for `N#Cc1ccc2[nH]cc(C3CCC(N4Cc5ccccc5C4)C3)c2c1` (stereo not drawn), 6.8 nM.
Consider `CCN(C)C1CCC(c2c[nH]c3ccc(F)cc23)C1` (stereo not drawn), for which the IC50 in series [1] is 3.7 nM.
The same measure, in the same setting: in the case of `CN(C)C1CCC(c2c[nH]c3cc(Cl)ccc23)C1` (stereo not drawn) it was 6.5 nM; in that of `CN(C)C1CCC(c2c[nH]c3cccc(F)c23)C1` (stereo not drawn), 31 nM; in that of `N#Cc1ccc2[nH]cc(C3CCC(N4CCCC4)C3)c2c1` (stereo not drawn), 3 nM.
Consider `CN(C)[C@@H]1CC[C@H](c2c[nH]c3ccc(C#N)cc23)C1`, for which the half-inhibitory concentration (IC50) in series [1] was 0.22 nM; in series [2], 6900 nM; in series [3], 1300 nM; in series [4] it was 1300 nM; in series [5], 340 nM; in series [6], 840 nM. Further, the half-inhibitory concentration (IC50) in series [7] is greater than 10000 nM; in [8] it was greater than 10000 nM; in [9], greater than 30000 nM; in [10], greater than 1000 nM; in series [11] it was 37 nM; in [12] it was greater than 1000 nM. For the same compound, the half-inhibitory concentration (IC50) in [13] is 7200 nM; in [14], greater than 30000 nM. Further, the Activity result in series [15] is “Dose-dependent effect”; in series [16], 150%. For the same compound, the result in [17] was Active. This compound also came in with a Drug uptake in series [18] of 1000 nM. This compound showed a concentration at 2 h in [19] of 820 nM. The compound further returned a bioavailability in [20] of 51%. In addition, the Tmax in [21] was 60 min. In series [22], this compound had a half-life of 33 min.
As for `CN(CCc1ccccc1)C1CCC(c2c[nH]c3ccc(C#N)cc23)C1` (stereo not drawn), the IC50 in series [1] was found to be 6.2 nM.
Still for that read-out and setting: in the case of `CCN(CC)C1CCC(c2c[nH]c3ccc(F)cc23)C1` (stereo not drawn) it was 7.3 nM.
The same measure, in the same setting: in the case of `CN(C)C1CCC(c2c[nH]c3cc(F)ccc23)C1` (stereo not drawn) it was 5.1 nM.
In series [1], `CN(C)C1CCC(c2c[nH]c3c(Br)cccc23)C1` (stereo not drawn) gave a concentration for half-maximal inhibition (IC50) of 1.6 nM.
The same measure, in the same setting: for `CN(C)[C@@H]1CC[C@H](c2c[nH]c3ccc(F)cc23)C1` (single isomer, unassigned) the value was 2.4 nM; for `CN(C)C1CCC(c2c[nH]c3ccc(Br)cc23)C1` (stereo not drawn), 4.3 nM.
Compound `CN(C)C1CCC(c2c[nH]c3ccc(F)cc23)C1` (stereo not drawn) displayed an IC50 in [1] of 1.7 nM.
On the same count and under the same terms, for `N#Cc1ccc2[nH]cc(C3CCC(N4CCOCC4)C3)c2c1` (stereo not drawn) the value was 110 nM.
With `CN(C)[C@H]1CC[C@H](c2c[nH]c3ccc(C#N)cc23)C1`, in series [1], the IC50 amounted to 0.97 nM.
Same read-out and setting: in the case of `CCN(C)C1CCC(c2c[nH]c3ccc(C#N)cc23)C1` (stereo not drawn) it was 1.6 nM; in that of `N#Cc1ccc2[nH]cc(C3CCC(N)C3)c2c1` (stereo not drawn), 32 nM.
With `CN(C)[C@H]1CC[C@H](c2c[nH]c3ccc(F)cc23)C1`, in [1], the IC50 was 5.9 nM.
On the same count and under the same terms, in the case of `CCNC1CCC(c2c[nH]c3ccc(C#N)cc23)C1` (stereo not drawn) it was 6.6 nM; in that of `CN(C)C1CCC(c2c[nH]c3c(F)cccc23)C1` (stereo not drawn), 3.3 nM; in that of `CN(C)[C@@H]1CC[C@@H](c2c[nH]c3ccc(F)cc23)C1`, 2.8 nM.
On the same count and under the same terms, in the case of `N#Cc1ccc2[nH]cc(C3CCC(NCCc4ccccc4)C3)c2c1` (stereo not drawn) it was 10 nM.
On the same count and under the same terms, for `CN(C)C1CCC(c2c[nH]c3cccc(Br)c23)C1` (stereo not drawn) the value was 5.3 nM; for `N#Cc1ccc2[nH]cc(C3CCC(N4CCc5ccccc5C4)C3)c2c1` (stereo not drawn), 6.5 nM.
In turn, `CN(C)[C@H]1CC[C@@H](c2c[nH]c3ccc(C#N)cc23)C1` yielded a concentration for half-maximal inhibition (IC50) in series [1] of 0.38 nM.
Still for that read-out and setting: in the case of `CCN(CC)C1CCC(c2c[nH]c3ccc(C#N)cc23)C1` (stereo not drawn) it was 6.2 nM; in that of `N#Cc1ccc2[nH]cc(C3CCC(NCc4ccccc4)C3)c2c1` (stereo not drawn), 15 nM.
The same measure, in the same setting: for `CN(C)C1CCC(c2c[nH]c3cc(Br)ccc23)C1` (stereo not drawn) the value was 9.6 nM; for `CN(C)C1CCC(c2c[nH]c3c(Cl)cccc23)C1` (stereo not drawn), 1.4 nM.
The same measure, in the same setting: for `CN(C)C1CCC(c2c[nH]c3ccc(Cl)cc23)C1` (stereo not drawn) the value was 3 nM.

What is called IC50 is the concentration at which inhibition is half-maximal. Low values mean inhibition by little substance, high ones a need for much substance. As usually defined, the bioavailability is dose-corrected exposure relative to a reference, in per cent. A higher bioavailability goes with much systemic uptake. Broadly, the Tmax is the time at which the peak concentration occurs. Usually half-life stands for the time in which the quantity being followed falls by half. Read a low half-life as fast loss.
